The target in assay [1] is C-X-C chemokine receptor type 4 (Homo sapiens, UniProt P61073). Briefly: Inhibition of [125I]SDF-1 binding to C-X-C chemokine receptor type 4 expressed in CHO cells. The format is cell-based.
For assay [2], the system named is MT4. Briefly: Effective concentration against HIV-induced cytopathogenicity in MT-4 cells. The format is functional, cell-based. As to conditions: Homo sapiens. For orientation: Protection from cytopathic effect is a common read-out in antiviral testing.
In assay [3] the test system is MT4. As to the kind of experiment: Cytotoxic concentration against the mock infected MT-4 cells. The format is functional. Particulars: Homo sapiens. The method, boiled down: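 MT-4 cells (RPMI 1640, 10% heat-inactivated FCS, penicillin/streptomycin) without virus, 1.5×10^4 cells/well, exposed to graded compound concentrations for 5 days at 37 °C in CO₂; viable cells counted by MTT method; CC₅₀ from loss of viability; mean of at least three independent experiments.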

Where a SMILES comes first, the peptide text is derived from it. Where only a bound is given, the exact number is not on record here.

The values below come from ChEMBL document CHEMBL1145173, “Stereoselective synthesis of [L-Arg-L/D-3-(2-naphthyl)alanine]-type (E)-alkene dipeptide isosteres and its application to the synthesis and biological evaluation of pseudopeptide analogues of the CXCR4 antagonist FC131” (J Med Chem, 2005).

C-X-C chemokine receptor type 4, sequence (P61073 whole entry): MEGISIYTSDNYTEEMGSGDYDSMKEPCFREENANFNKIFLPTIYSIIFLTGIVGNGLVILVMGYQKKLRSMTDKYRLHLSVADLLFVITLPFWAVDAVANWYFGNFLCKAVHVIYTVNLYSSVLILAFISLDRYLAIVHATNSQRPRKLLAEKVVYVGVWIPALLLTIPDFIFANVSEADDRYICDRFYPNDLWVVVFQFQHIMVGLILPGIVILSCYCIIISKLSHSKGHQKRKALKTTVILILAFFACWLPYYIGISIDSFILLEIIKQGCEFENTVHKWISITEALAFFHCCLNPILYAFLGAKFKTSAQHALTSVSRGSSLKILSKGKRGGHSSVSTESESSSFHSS

As usually defined, the IC50 is the midpoint of a concentration-inhibition curve. High values mean weaker potency, low ones greater potency. As a reminder, the EC50 is the midpoint of the concentration-response curve. A low value points to a more potent agent. By CC50 is commonly meant the concentration giving 50% cytotoxicity. As for `N=C(N)NCCC[C@@H]1NC(=O)[C@@H](Cc2ccc(O)cc2)NC(=O)NC(=O)[C@@H](Cc2ccc3ccccc3c2)/C=C\[C@H](CCCN=C(N)N)NC1=O`, the IC50 in assay [1] is > 31000 nM. A half-maximal response in the assay on MT4 [2] (EC50) required 2400 nM. For the same compound, the CC50 in the assay on MT4 [3] is > 100000 nM.

The compound `N=C(N)NCCC[C@@H]1NC(=O)[C@@H](Cc2ccc(O)cc2)NC(=O)CNC(=O)[C@@H](Cc2ccc3ccccc3c2)NC(=O)[C@H](CCCN=C(N)N)NC1=O` registered an EC50 in the assay with MT4 [2] of 1900 nM. Besides, in the assay on MT4 [3], the CC50 was > 100000 nM.

As for `N=C(N)NCCC[C@@H]1NC(=O)[C@@H](Cc2ccc(O)cc2)NC(=O)CNC(=O)[C@H](Cc2ccc3ccccc3c2)/C=C\[C@H](CCCN=C(N)N)NC1=O`, the IC50 in assay [1] was 21000 nM. For the same compound, the EC50 in the assay on MT4 [2] turned out to be 9100 nM. The CC50 with MT4 [3] was > 100000 nM.

For `NC(N)=NCCC[C@@H]1NC(=O)[C@H](CCCN=C(N)N)NC(=O)[C@@H](Cc2ccc(O)cc2)NC(=O)C/C=C/[C@H](Cc2ccc3ccccc3c2)NC1=O`, the IC50 in assay [1] turned out to be 180 nM. Also, in the assay with MT4 [2], the EC50 turned out to be 2400 nM. For the same compound, the CC50 with MT4 [3] was > 100000 nM.

As for `N=C(N)NCCC[C@@H]1NC(=O)[C@@H](Cc2ccc(O)cc2)NC(=O)CNC[C@H](Cc2ccc3ccccc3c2)NC(=O)[C@H](CCCN=C(N)N)NC1=O`, in assay [1], the IC50 is 32 nM. In addition, in the assay on MT4 [2], the response was half-maximal at 980 nM (EC50). In addition, in the assay on MT4 [3], the half-maximal cytotoxic concentration (CC50) is > 100000 nM.

`N=C(N)NCCC[C@@H]1NC(=O)[C@@H](Cc2ccc(O)cc2)NC(=O)NC(=O)[C@H](Cc2ccc3ccccc3c2)NC(=O)[C@H](CCCN=C(N)N)NC1=O` came in with an IC50 in assay [1] of 4.5 nM. This compound returned an EC50 in the assay with MT4 [2] of 73 nM. The CC50 in the assay with MT4 [3] was > 100000 nM.

As for `NCCCC[C@@H]1NC(=O)[C@H](CCCN=C(N)N)NC(=O)[C@H](Cc2ccc(O)cc2)NC(=O)[C@@H](NC(=O)[C@H](Cc2ccc3ccccc3c2)NC(=O)[C@H](CCCN=C(N)N)NC(=O)[C@@H](N)CCCN=C(N)N)CSSC[C@@H](C(=O)N[C@@H](CCCN=C(N)N)C(=O)O)NC(=O)[C@H](CCCNC(N)=O)NC(=O)[C@H](CCCN=C(N)N)NC(=O)[C@H](Cc2ccc(O)cc2)NC(=O)[C@@H]2CCCN2C(=O)[C@@H](CCCCN)NC1=O` (HELM PEPTIDE1{R.R.[O=C([C@H](Cc1ccc2ccccc2c1)N[*:1])[*:2]].C.Y.R.K.[dK].P.Y.R.[Cit].C.R}$PEPTIDE1,PEPTIDE1,4:R3-13:R3$$$V2.0) [listing 1 of 2 here], the IC50 in assay [1] turned out to be 3.9 nM. The same compound gave an EC50 in the assay with MT4 [2] of 35 nM.

`NCCCC[C@@H]1NC(=O)[C@H](CCCN=C(N)N)NC(=O)[C@H](Cc2ccc(O)cc2)NC(=O)[C@@H](NC(=O)[C@H](Cc2ccc3ccccc3c2)NC(=O)[C@H](CCCN=C(N)N)NC(=O)[C@@H](N)CCCN=C(N)N)CSSC[C@@H](C(=O)N[C@@H](CCCN=C(N)N)C(=O)O)NC(=O)[C@H](CCCNC(N)=O)NC(=O)[C@H](CCCN=C(N)N)NC(=O)[C@H](Cc2ccc(O)cc2)NC(=O)[C@@H]2CCCN2C(=O)[C@@H](CCCCN)NC1=O` (HELM PEPTIDE1{R.R.[O=C([C@H](Cc1ccc2ccccc2c1)N[*:1])[*:2]].C.Y.R.K.[dK].P.Y.R.[Cit].C.R}$PEPTIDE1,PEPTIDE1,4:R3-13:R3$$$V2.0) [listing 2 of 2 here]: the CC50 in the assay on MT4 [3] was > 10000 nM.

In the assay with MT4 [2], `Cc1cn([C@H]2C[C@H](N=[N+]=[N-])[C@@H](CO)O2)c(=O)[nH]c1=O` [ZIDOVUDINE] returned an EC50 of 18 nM. The CC50 in the assay on MT4 [3] came out at 57000 nM.
